The text below walks through data of ChEMBL document CHEMBL4028903 (J Med Chem, 2017).

Structures are written as SMILES.

For data set [1], the system named is Rattus norvegicus. Put plainly: In vivo agonist activity at FXR in po dosed Sprague-Dawley rat assessed as induction of FGF15 protein level in plasma administered once daily for 14 days measured 7 hrs post last dose on day 14. It counts as functional, organism-based.
A short description of data set [2]: Dissociation constant, pKa of compound. In kind it is physicochemical.
Data set [3] in a line: Clearance in rat at 3 mg/kg, iv by LC-MS/MS analysis. It counts as ADME, organism-based. As to conditions: in vivo. The essentials: (§1)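 Rats were dosed IV as a solution in 75% PEG300:25% D5W, or orally as a suspension in 0.5% methylcellulose, 0.5% Tween80 and 99% water.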
Data set [4] can be described thus: Oral bioavailability in rat at 10 mg/kg administered via gavage by LC-MS/MS analysis. In kind it is ADME, organism-based. As to conditions: in vivo. The gist of the method: as §1
The test system of data set [5] is Rattus norvegicus. Put plainly: In vivo agonist activity at FXR in po dosed Sprague-Dawley rat assessed as induction of BSEP mRNA level in liver administered once daily for 14 days measured 7 hrs post last dose on day 14 by qPCR analysis. In kind it is functional. A general note: In qPCR the cycle at which signal appears reflects the starting amount.
The test system of data set [6] is Rattus norvegicus. Kind of data set: In vivo agonist activity at FXR in po dosed Sprague-Dawley rat assessed as downregulation of CYP8B1 mRNA level in liver administered once daily for 14 days measured 7 hrs post last dose on day 14 by qPCR analysis. It counts as functional.
The test system of data set [7] is Rattus norvegicus. Put plainly: In vivo agonist activity at FXR in po dosed Sprague-Dawley rat assessed as reduction in serum triglyceride level administered once daily for 14 days measured 24 hrs post last dose. In kind it is functional, organism-based.
The nature of data set [8]: Drug uptake in Sprague-Dawley rat liver at 0.01 mg/kg, po qd administered via gavage measured 1 hr post last dose on day 14 by LC-MS/MS analysis. In kind it is ADME, organism-based. Conditions: read-out: Drug uptake. The gist of the method: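 Drug concentration in liver was quantified from tissue homogenates, so these are total levels. Unbound liver concentration was not determined.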

Data set [9] deals with Rattus norvegicus. Kind of data set: Dose normalized AUC (0 to 24 hrs) in Sprague-Dawley rat at 0.03 mg/kg, po qd administered via gavage measured on day 11 by LC-MS/MS analysis. In kind it is ADME, organism-based. As to conditions: in vivo.
The subject of data set [10] is Rattus norvegicus. Kind of data set: Dose normalized AUC (0 to 24 hrs) in Sprague-Dawley rat at 0.01 mg/kg, po qd administered via gavage measured on day 11 by LC-MS/MS analysis. In kind it is ADME, organism-based. As to conditions: in vivo.
Data set [11] can be described thus: AUC (0 to 24 hrs) in Sprague-Dawley rat at 1 mg/kg, po qd administered via gavage measured on day 11 by LC-MS/MS analysis. The arrangement: time < 24 hr, dose 1 mg/kg, route oral. As to conditions: in vivo. In kind it is ADME, organism-based.
The nature of data set [12]: AUC (0 to 24 hrs) in Sprague-Dawley rat at 0.01 mg/kg, po qd administered via gavage measured on day 11 by LC-MS/MS analysis. It counts as ADME, organism-based. The arrangement: dose 0.01 mg/kg, time < 24 hr, route oral. As to conditions: in vivo.
Data set [13] is described as follows: Cmax in Sprague-Dawley rat at 0.03 mg/kg, po qd administered via gavage measured on day 1 by LC-MS/MS analysis. In kind it is ADME, organism-based. The arrangement: dose 0.03 mg/kg, route oral. Conditions: in vivo.
Data set [14] can be described thus: Cmax in Sprague-Dawley rat at 0.01 mg/kg, po qd administered via gavage measured on day 1 by LC-MS/MS analysis. It counts as ADME, organism-based. The arrangement: dose 0.01 mg/kg, route oral. As to conditions: in vivo.
Data set [15] in a line: Cmax in Sprague-Dawley rat at 0.003 mg/kg, po qd administered via gavage measured on day 11 by LC-MS/MS analysis. The arrangement: dose 0.003 mg/kg, route oral. In kind it is ADME, organism-based. As to conditions: in vivo.
A short description of data set [16]: Cmax in mouse at 10 mg/kg, po administered via gavage by LC-MS/MS analysis. In kind it is ADME, organism-based. On the set-up: dose 10 mg/kg, route oral. As to conditions: in vivo. The essentials: (§2)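 Single oral dose given as a suspension in 0.5% methylcellulose, 0.5% Tween80 and 99% water. Doses were 10 mg/kg in mouse, 1 mg/kg in rat and 2 mg/kg in dog.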

Data set [17] can be described thus: Drug uptake in Sprague-Dawley rat plasma at 1 mg/kg, po qd administered via gavage measured 7 hrs post last dose on day 14 by LC-MS/MS analysis. In kind it is ADME, organism-based.
Data set [18] is described as follows: AUC in rat at 1 mg/kg, po administered via gavage by LC-MS/MS analysis. In kind it is ADME, organism-based. As to conditions: in vivo. The essentials:
as §2

Data set [19] concerns Rattus norvegicus. Kind of data set: Drug metabolism in rat assessed as glycine conjugated metabolite formation at 3 mg/kg, iv or 1 mg/kg, po administered via gavage by LC-MS/MS analysis. It counts as ADME, organism-based. As to conditions: in vivo.

Take `O=C(O)c1cc(F)c2nc(N3C4CCC3CC(OCc3c(-c5ccccc5OC(F)(F)F)noc3C3CC3)C4)sc2c1` (centres undefined): the Activity result in the data set on Rattus norvegicus [1] and in the data set with Rattus norvegicus [7] was “Dose-dependent effect” in each case. For the same compound, the pKa in data set [2] came out at 4. The compound also displayed a clearance in data set [3] of 9 to 9.3 mL/min/kg. The compound also came in with a bioavailability in data set [4] of 20%. The ED50 in the data set with Rattus norvegicus [5] stood at 0.02 mg/kg; in the data set on Rattus norvegicus [6] it was 0.01 mg/kg. Further, the concentration at 1 h in data set [8] came to 8.35 nM. For the same compound, the AUC/dose in the data set on Rattus norvegicus [9] was determined as 658 nM·h; in the data set with Rattus norvegicus [10], 496 nM·h. For the same compound, the AUC at 24 h was determined as 0.562 µM·h in data set [11] and 0.005 µM·h in data set [12]. Besides, the Cmax in data set [13] is 1.5 nM; in [14] it was 0.44 nM; in data set [15], 0.26 nM; in [16], 1190 nM. The same compound gave a concentration at 7 h in data set [17] of 40.5 nM. Further, the exposure (AUC) in data set [18] was found to be 0.307 µM·h. For the same compound, the Drug metabolism result in the data set on Rattus norvegicus [19] is “Metabolite_Notdetected”.

For orientation: pKa means the pH at which an ionisable group is half protonated. The low end stands for a group that gives up its proton readily, the high end for a group that holds its proton tightly. The clearance is the volume of plasma or blood freed of the substance per unit of time. A word on the bioavailability: it is the share of a dose that reaches the circulation, judged against a reference dose that is usually intravenous. What is called ED50 is the dose at which the effect has come halfway, by size or by number of responders. Usually AUC stands for concentration integrated over time. The low end stands for low exposure, the high end for high exposure. As a reminder, the Cmax is the highest concentration seen after dosing.
